Molecular target: T1, Human immunodeficiency virus type 1 reverse transcriptase (Human immunodeficiency virus 1, UniProt Q72547, K103N/L100I)
Assay: Inhibition of HIV1 reverse transcriptase L100I/K103N mutant associated RNase H domain activity assessed as reduction in reduction in DNA 3' end directed cleavage using HTS-2 RNA/DNA duplex substrate by fluorescence assay
Details: not given

Compound	IC50 [nM]
NS(=O)(=O)c1ccc(-c2ccc(Cc3ccc4c(c3)CC(=O)N(O)C4=O)cc2)cc1	300

Molecular target: T2, Human immunodeficiency virus type 1 reverse transcriptase (Human immunodeficiency virus 1, UniProt Q72547, Y181C)
Assay: Inhibition of HIV1 reverse transcriptase Y181C mutant polymerase activity using [3H]TTP and poly(rA)-oligo(dT)16 substrate incubated for 20 mins by liquid scintillation spectrometry
Details: not given
Procedure, shortened: (§1)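 HIV RT (WT or NNRTI-resistant mutant, 10 nM) added to start reaction with 10 μM [3H]-TTP and 40 nM poly(rA)-oligo(dT)16 in 50 mM Tris-HCl pH 7.4, 60 mM KCl, 5 mM MgCl2; 20 min at 37 °C. Quenched with ice-cold 10% TCA/20 mM sodium pyrophosphate, glass-fiber filtered, washed with TCA and ethanol; incorporation counted by scintillation.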

Compound	IC50 [nM]
NS(=O)(=O)c1ccc(-c2ccc(Cc3ccc4c(c3)CC(=O)N(O)C4=O)cc2)cc1	300

Test system: Human immunodeficiency virus
Assay: Antiviral activity against HIV infected in human HeLa P4/R5 cells pre-incubated for 16 hrs before virus infection and measured 48 hrs post virus infection by fluorescence-based beta-galactosidase detection assay
Assay type: functional, organism-based
Details: Human immunodeficiency virus 1, P4/R5
Procedure, shortened: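 P4R5 indicator cells (expressing CD4, CXCR4, CCR5 and an HIV LTR-driven β-galactosidase reporter) seeded at 5 × 10^3 per well in DMEM/10% FBS with puromycin (0.5 μg/mL). Drug added 16 h before HIV exposure, then 48 h further incubation. Single replication cycle; infection read by fluorescence-based β-galactosidase detection. Highest concentration tested 50 μM; values are averages of two determinations.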

Compound	EC50 [nM]
O=C1Cc2cc(Cc3ccc(-c4cccs4)cc3)ccc2C(=O)N1O	13000
O=C1Cc2cc(Cc3ccc(C(F)(F)F)cc3)ccc2C(=O)N1O	6200
O=C1Cc2cc(Cc3ccc(-c4ccc(F)cc4F)cc3)ccc2C(=O)N1O	13000
COc1ccc(-c2ccc(Cc3ccc4c(c3)CC(=O)N(O)C4=O)cc2)cc1	10000
O=C1Cc2cc(Cc3ccc(F)cc3)ccc2C(=O)N1O	13000
COc1ccc(-c2ccc(Cc3ccc4c(c3)CC(=O)N(O)C4=O)cc2)cc1F	13000
N#Cc1ccc(-c2ccc(Cc3ccc4c(c3)CC(=O)N(O)C4=O)cc2)cc1	13000

Molecular target: T1, Human immunodeficiency virus type 1 reverse transcriptase
Assay: Inhibition of HIV1 reverse transcriptase L100I/K103N mutant polymerase activity using [3H]TTP and poly(rA)-oligo(dT)16 substrate incubated for 20 mins by liquid scintillation spectrometry
Details: not given
Procedure, shortened: as §1

Compound	IC50 [nM]
NS(=O)(=O)c1ccc(-c2ccc(Cc3ccc4c(c3)CC(=O)N(O)C4=O)cc2)cc1	200

Molecular target: T3, Human immunodeficiency virus type 1 reverse transcriptase (Human immunodeficiency virus 1, UniProt Q72547)
Assay: Inhibition of HIV1 recombinant reverse transcriptase associated catalytically active RNase H domain assessed as reduction in RNA 5' end directed cleavage using HTS-3 RNA/DNA duplex substrate by fluorescence assay
Details: not given

Compound	IC50 [nM]
O=C1Cc2cc(Cc3ccc(-c4cccs4)cc3)ccc2C(=O)N1O	2700
O=C1Cc2cc(Cc3ccc(C(F)(F)F)cc3)ccc2C(=O)N1O	2000
NS(=O)(=O)c1ccc(-c2ccc(Cc3ccc4c(c3)CC(=O)N(O)C4=O)cc2)cc1	500
O=C1Cc2cc(Cc3ccc(-c4ccc(F)cc4F)cc3)ccc2C(=O)N1O	1400
O=C1Cc2cc(Cc3ccc(F)cc3)ccc2C(=O)N1O	1200
COc1ccc(-c2ccc(Cc3ccc4c(c3)CC(=O)N(O)C4=O)cc2)cc1F	1200
N#Cc1ccc(-c2ccc(Cc3ccc4c(c3)CC(=O)N(O)C4=O)cc2)cc1	900

Molecular target: T3, Human immunodeficiency virus type 1 reverse transcriptase
Assay: Inhibition of HIV1 recombinant reverse transcriptase associated catalytically active RNase H domain assessed as reduction in DNA 3' end directed cleavage using HTS-2 RNA/DNA duplex substrate by fluorescence assay
Details: not given

Compound	IC50 [nM]
O=C1Cc2cc(Cc3ccc(-c4cccs4)cc3)ccc2C(=O)N1O	2000
O=C1Cc2cc(Cc3ccc(C(F)(F)F)cc3)ccc2C(=O)N1O	1100
NS(=O)(=O)c1ccc(-c2ccc(Cc3ccc4c(c3)CC(=O)N(O)C4=O)cc2)cc1	500
O=C1Cc2cc(Cc3ccc(-c4ccc(F)cc4F)cc3)ccc2C(=O)N1O	900
O=C1Cc2cc(Cc3ccc(F)cc3)ccc2C(=O)N1O	800
COc1ccc(-c2ccc(Cc3ccc4c(c3)CC(=O)N(O)C4=O)cc2)cc1F	1800
N#Cc1ccc(-c2ccc(Cc3ccc4c(c3)CC(=O)N(O)C4=O)cc2)cc1	900

Molecular target: T1, Human immunodeficiency virus type 1 reverse transcriptase
Assay: Inhibition of HIV1 reverse transcriptase L100I/K103N mutant associated RNase H domain activity assessed as reduction in internal cleavage using HTS-1 RNA/DNA duplex substrate by fluorescence assay
Details: not given

Compound	IC50 [nM]
NS(=O)(=O)c1ccc(-c2ccc(Cc3ccc4c(c3)CC(=O)N(O)C4=O)cc2)cc1	400

Molecular target: Human immunodeficiency virus type 1 integrase (Human immunodeficiency virus 1, UniProt Q7ZJM1)
Sequence (Q7ZJM1 whole entry): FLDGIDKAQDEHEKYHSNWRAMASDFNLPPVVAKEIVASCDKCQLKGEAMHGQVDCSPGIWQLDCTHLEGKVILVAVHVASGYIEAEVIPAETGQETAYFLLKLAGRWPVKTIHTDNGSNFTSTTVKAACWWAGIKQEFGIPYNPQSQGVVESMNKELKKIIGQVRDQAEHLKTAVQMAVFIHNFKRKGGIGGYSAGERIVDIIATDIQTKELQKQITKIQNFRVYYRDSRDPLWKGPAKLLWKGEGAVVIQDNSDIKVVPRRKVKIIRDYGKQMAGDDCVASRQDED
Assay: Inhibition of HIV integrase pre-incubated for 10 mins before DNA substrate addition
Details: not given
Procedure, shortened: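 Strand transfer assay: 1 μM HIV integrase in 10 mM HEPES pH 7.5, 10% glycerol, 10 mM MnCl2, 1 mM DTT, with compound at 0.13–100 μM final in duplicate, preincubated 10 min at 25 °C. Started with biotin/Cy5-labelled oligo duplex, run 30 min at 37 °C, stopped with EDTA. Mean ± SD from at least three experiments.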

Compound	IC50 [nM]
O=C1Cc2cc(Cc3ccc(-c4cccs4)cc3)ccc2C(=O)N1O	> 100000
O=C1Cc2cc(Cc3ccc(C(F)(F)F)cc3)ccc2C(=O)N1O	> 100000
NS(=O)(=O)c1ccc(-c2ccc(Cc3ccc4c(c3)CC(=O)N(O)C4=O)cc2)cc1	3600
O=C1Cc2cc(Cc3ccc(-c4ccc(F)cc4F)cc3)ccc2C(=O)N1O	> 100000
O=C1Cc2cc(Cc3ccc(F)cc3)ccc2C(=O)N1O	36000
COc1ccc(-c2ccc(Cc3ccc4c(c3)CC(=O)N(O)C4=O)cc2)cc1F	> 100000
N#Cc1ccc(-c2ccc(Cc3ccc4c(c3)CC(=O)N(O)C4=O)cc2)cc1	> 100000

Test system: not listed separately
Assay: Selectivity index, ratio of IC50 for HIV integrase to IC50 for HIV1 recombinant reverse transcriptase associated catalytically active RNase H-mediated domain internal cleavage activity
Details: not given

Compound	Ratio IC50
NS(=O)(=O)c1ccc(-c2ccc(Cc3ccc4c(c3)CC(=O)N(O)C4=O)cc2)cc1	9
O=C1Cc2cc(Cc3ccc(F)cc3)ccc2C(=O)N1O	28

Molecular target: T3, Human immunodeficiency virus type 1 reverse transcriptase
Assay: Inhibition of HIV1 recombinant reverse transcriptase polymerase activity using [3H]TTP and poly(rA)-oligo(dT)16 substrate incubated for 20 mins by liquid scintillation spectrometry
Details: not given
Procedure, shortened: as §1

Compound	IC50 [nM]
O=C1Cc2cc(Cc3ccc(-c4cccs4)cc3)ccc2C(=O)N1O	1500
NS(=O)(=O)c1ccc(-c2ccc(Cc3ccc4c(c3)CC(=O)N(O)C4=O)cc2)cc1	500
O=C1Cc2cc(Cc3ccc(-c4ccc(F)cc4F)cc3)ccc2C(=O)N1O	2000
O=C1Cc2cc(Cc3ccc(F)cc3)ccc2C(=O)N1O	2300
COc1ccc(-c2ccc(Cc3ccc4c(c3)CC(=O)N(O)C4=O)cc2)cc1F	1900

Molecular target: T2, Human immunodeficiency virus type 1 reverse transcriptase
Assay: Inhibition of HIV1 reverse transcriptase Y181C mutant associated RNase H domain activity assessed as reduction in reduction in DNA 3' end directed cleavage using HTS-2 RNA/DNA duplex substrate by fluorescence assay
Details: not given

Compound	IC50 [nM]
NS(=O)(=O)c1ccc(-c2ccc(Cc3ccc4c(c3)CC(=O)N(O)C4=O)cc2)cc1	300

Molecular target: T2, Human immunodeficiency virus type 1 reverse transcriptase
Assay: Inhibition of HIV1 reverse transcriptase Y181C mutant associated RNase H domain activity assessed as reduction in internal cleavage using HTS-1 RNA/DNA duplex substrate by fluorescence assay
Details: not given

Compound	IC50 [nM]
NS(=O)(=O)c1ccc(-c2ccc(Cc3ccc4c(c3)CC(=O)N(O)C4=O)cc2)cc1	200

Molecular target: T3, Human immunodeficiency virus type 1 reverse transcriptase
Assay: Inhibition of HIV1 recombinant reverse transcriptase associated catalytically active RNase H domain assessed as reduction in internal cleavage using HTS-1 RNA/DNA duplex substrate by fluorescence assay
Details: not given

Compound	IC50 [nM]
O=C1Cc2cc(Cc3ccc(-c4cccs4)cc3)ccc2C(=O)N1O	2700
O=C1Cc2cc(Cc3ccc(C(F)(F)F)cc3)ccc2C(=O)N1O	1500
NS(=O)(=O)c1ccc(-c2ccc(Cc3ccc4c(c3)CC(=O)N(O)C4=O)cc2)cc1	400
O=C1Cc2cc(Cc3ccc(-c4ccc(F)cc4F)cc3)ccc2C(=O)N1O	1500
O=C1Cc2cc(Cc3ccc(F)cc3)ccc2C(=O)N1O	1300
COc1ccc(-c2ccc(Cc3ccc4c(c3)CC(=O)N(O)C4=O)cc2)cc1F	2200
N#Cc1ccc(-c2ccc(Cc3ccc4c(c3)CC(=O)N(O)C4=O)cc2)cc1	900

Molecular target: Gag-Pol polyprotein (Moloney murine leukemia virus isolate Shinnick, UniProt P03355)
Assay: Inhibition of Moloney murine leukemia virus reverse transcriptase polymerase activity using Td100/Pd18 DNA-DNA substrate incubated for 30 mins by fluorescence assay
Details: not given

Compound	IC50 [nM]
NS(=O)(=O)c1ccc(-c2ccc(Cc3ccc4c(c3)CC(=O)N(O)C4=O)cc2)cc1	2400

Test system: not listed separately
Assay: Toxicity against human HeLa P4/R5 cells
Assay type: cell-based
Details: HeLa P4/R5 cells

Compound	CC50 [nM]
O=C1Cc2cc(Cc3ccc(-c4cccs4)cc3)ccc2C(=O)N1O	> 50000
O=C1Cc2cc(Cc3ccc(-c4ccc(F)cc4F)cc3)ccc2C(=O)N1O	> 50000
O=C1Cc2cc(Cc3ccc(F)cc3)ccc2C(=O)N1O	> 50000
COc1ccc(-c2ccc(Cc3ccc4c(c3)CC(=O)N(O)C4=O)cc2)cc1F	> 50000
N#Cc1ccc(-c2ccc(Cc3ccc4c(c3)CC(=O)N(O)C4=O)cc2)cc1	> 50000

Same assay, conditions: p4/r5

Compound	CC50 [nM]
O=C1Cc2cc(Cc3ccc(C(F)(F)F)cc3)ccc2C(=O)N1O	50000

Molecular target: T3, Human immunodeficiency virus type 1 reverse transcriptase
Assay: Inhibition of reconstituted HIV1 RNase H using RNA/DNA duplex substrate by fluorescence assay
Details: not given

Compound	IC50 [nM]
O=C1Cc2cc(Cc3ccc(-c4cccs4)cc3)ccc2C(=O)N1O	700
O=C1Cc2cc(Cc3ccc(C(F)(F)F)cc3)ccc2C(=O)N1O	1200
NS(=O)(=O)c1ccc(-c2ccc(Cc3ccc4c(c3)CC(=O)N(O)C4=O)cc2)cc1	400
O=C1Cc2cc(Cc3ccc(-c4ccc(F)cc4F)cc3)ccc2C(=O)N1O	700
O=C1Cc2cc(Cc3ccc(F)cc3)ccc2C(=O)N1O	500
COc1ccc(-c2ccc(Cc3ccc4c(c3)CC(=O)N(O)C4=O)cc2)cc1F	700
N#Cc1ccc(-c2ccc(Cc3ccc4c(c3)CC(=O)N(O)C4=O)cc2)cc1	500

Test system: not listed separately
Assay: Inhibition of Moloney murine leukemia virus reverse transcriptase associated RNase H pre-incubated for 10 mins before HTS-1 RNA/DNA duplex substrate addition by fluorescence assay
Details: not given
Procedure, shortened: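 Preincubated 10 min at room temperature, then started with 100 nM HTS-1 duplex. IC50 at curve midpoint; duplicates, at least two experiments.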

Compound	IC50 [nM]
O=C1Cc2cc(Cc3ccc(C(F)(F)F)cc3)ccc2C(=O)N1O	> 30000
NS(=O)(=O)c1ccc(-c2ccc(Cc3ccc4c(c3)CC(=O)N(O)C4=O)cc2)cc1	> 30000
N#Cc1ccc(-c2ccc(Cc3ccc4c(c3)CC(=O)N(O)C4=O)cc2)cc1	> 30000

Test system: not listed separately
Assay: Therapeutic index, ratio of CC50 for human HeLa P4/R5 cells to EC50 for HIV infected in human HeLa P4/R5 cells
Assay type: cell-based
Details: read-out: Ratio CC50/EC50

Compound	selectivity ratio
O=C1Cc2cc(Cc3ccc(-c4cccs4)cc3)ccc2C(=O)N1O	> 4
O=C1Cc2cc(Cc3ccc(-c4ccc(F)cc4F)cc3)ccc2C(=O)N1O	> 4
O=C1Cc2cc(Cc3ccc(F)cc3)ccc2C(=O)N1O	> 4
COc1ccc(-c2ccc(Cc3ccc4c(c3)CC(=O)N(O)C4=O)cc2)cc1F	> 4

Test system: not listed separately
Assay: Inhibition of Escherichia coli RNase H pre-incubated for 10 mins before HTS-1 RNA/DNA duplex substrate addition by fluorescence assay
Details: not given
Procedure, shortened: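 E. coli RNase H at 4 nM with 6 mM MgCl2 and inhibitor at 1, 7 or 30 μM (2% DMSO final) in 50 mM Tris pH 7.8, 50 mM NaCl. Preincubated 10 min at room temperature, then started with 100 nM HTS-1 (fluorescein/Dabcyl RNA/DNA duplex). IC50 taken at curve midpoint; duplicates, at least two independent experiments.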

Compound	IC50 [nM]
NS(=O)(=O)c1ccc(-c2ccc(Cc3ccc4c(c3)CC(=O)N(O)C4=O)cc2)cc1	2500
N#Cc1ccc(-c2ccc(Cc3ccc4c(c3)CC(=O)N(O)C4=O)cc2)cc1	3200

— ChEMBL document CHEMBL3414532 (J Med Chem, 2015)
